# Test results as given in ChEMBL document CHEMBL1150301, “Structure-activity relationship studies on N'-aryl carbohydrazide P2X7 antagonists” (J Med Chem, 2008).
# Tests used:
# P2X purinoceptor 7 [1] = target: T1, P2X purinoceptor 7 (Rattus norvegicus, UniProt Q64663); assay: Antagonist activity at rat recombinant P2X7 receptor expressed in human 1321N1 cells assessed as benzoyl-ATP-induced calcium flux by FLIPR assay; type: functional, cell-based
# T1 sequence (Q64663 whole entry): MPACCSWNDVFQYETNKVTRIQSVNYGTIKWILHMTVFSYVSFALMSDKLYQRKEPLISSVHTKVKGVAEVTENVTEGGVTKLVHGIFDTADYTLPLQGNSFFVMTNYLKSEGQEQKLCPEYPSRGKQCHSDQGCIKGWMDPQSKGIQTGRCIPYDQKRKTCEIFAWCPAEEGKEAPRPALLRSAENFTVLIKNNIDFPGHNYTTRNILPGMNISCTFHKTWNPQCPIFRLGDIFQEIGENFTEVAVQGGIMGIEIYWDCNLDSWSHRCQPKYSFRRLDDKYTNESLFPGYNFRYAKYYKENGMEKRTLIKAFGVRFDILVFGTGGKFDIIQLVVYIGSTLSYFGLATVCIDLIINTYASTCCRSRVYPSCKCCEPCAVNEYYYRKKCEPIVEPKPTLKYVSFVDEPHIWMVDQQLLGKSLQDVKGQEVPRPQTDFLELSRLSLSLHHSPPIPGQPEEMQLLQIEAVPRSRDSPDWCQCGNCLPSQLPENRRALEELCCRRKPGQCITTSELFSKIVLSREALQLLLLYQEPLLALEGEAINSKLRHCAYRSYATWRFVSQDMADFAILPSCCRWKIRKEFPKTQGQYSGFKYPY
# Outline: (§1)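 The human or rat P2X7 was stably transfected into 1321N1 astrocytoma cells, which lack endogenous P2X function. Cells were loaded with Fluo-4 and given a 5 min antagonist pretreatment before BzATP challenge. Ca2+ flux was read on FLIPR. Results are pIC50 ± SEM, n = 2, or ≥3 where marked.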
# P2X purinoceptor 7 [2] = target: T2, P2X purinoceptor 7 (Homo sapiens, UniProt Q99572); assay: Antagonist activity at human recombinant P2X7 receptor expressed in human 1321N1 cells assessed as benzoyl-ATP-induced calcium flux by FLIPR assay; type: functional, cell-based; outline: as §1
# T2 sequence (Q99572 whole entry): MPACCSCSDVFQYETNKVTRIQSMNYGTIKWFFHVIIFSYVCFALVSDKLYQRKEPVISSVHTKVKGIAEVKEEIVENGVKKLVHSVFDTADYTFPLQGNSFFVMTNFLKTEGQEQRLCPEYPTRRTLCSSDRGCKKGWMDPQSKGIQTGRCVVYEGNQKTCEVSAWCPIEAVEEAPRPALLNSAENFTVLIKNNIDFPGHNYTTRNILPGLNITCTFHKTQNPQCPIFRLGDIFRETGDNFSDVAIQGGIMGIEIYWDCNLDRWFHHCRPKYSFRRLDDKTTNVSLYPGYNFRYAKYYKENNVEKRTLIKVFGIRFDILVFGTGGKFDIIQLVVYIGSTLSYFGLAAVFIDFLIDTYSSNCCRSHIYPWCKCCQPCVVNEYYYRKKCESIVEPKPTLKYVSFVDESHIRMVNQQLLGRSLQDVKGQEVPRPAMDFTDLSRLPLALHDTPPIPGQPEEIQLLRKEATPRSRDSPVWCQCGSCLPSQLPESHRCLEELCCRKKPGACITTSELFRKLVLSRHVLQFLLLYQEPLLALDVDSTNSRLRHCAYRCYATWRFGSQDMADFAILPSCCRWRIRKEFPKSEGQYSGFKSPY
# P2X purinoceptor 7 [3] = target: T2, P2X purinoceptor 7; assay: Antagonist activity at human recombinant P2X7 receptor expressed in differentiated human THP1 cells assessed as inhibition of benzoyl-ATP-induced IL1-beta release by ELISA; type: functional, cell-based, THP-1
# Outline: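 THP-1 cells were differentiated with LPS and IFNγ. Compound was present while cells were stimulated with BzATP for 30 min. Released IL-1β was quantified by ELISA kit. Results are given as pIC50.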
# Rattus norvegicus [4] = assay: Reversal of neuropathic pain in L5/L6 spinal nerve tight ligation rat model assessed as paw withdrawal threshold at 30 to 300 umol/kg, ip relative to contralateral paw; type: functional
# Outline: (§2)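 L5/L6 spinal nerve tight ligation was done 7–14 days before testing. Mechanical allodynia was measured with von Frey filaments before dosing, and rats with threshold <5 g were kept. Rats were retested 30 min after ip dosing at 30–300 µmol/kg. Reversal on the ipsilateral side was expressed relative to the contralateral side, and ED50 was derived.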
# Rattus norvegicus [5] = assay: Reversal of neuropathic pain in ip dosed L5/L6 spinal nerve tight ligation rat model assessed as paw withdrawal threshold; type: functional; outline: as §2
# Rattus norvegicus [6] = assay: Tmax in rat at 5 umol/kg, ip; type: ADME, organism-based; settings: in vivo
# Outline: (§3)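 Rats were dosed iv or ip at 5 µmol/kg in 10% DMSO/90% PEG. Plasma PK parameters were derived: Vβ, Clp, Cmax, Tmax, AUC, t1/2 and F.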
# Rattus norvegicus [7] = assay: AUC in rat at 5 umol/kg, iv; type: ADME, organism-based, Plasma; settings: in vivo; outline: as §3
# Rattus norvegicus [8] = assay: Cmax in rat at 5 umol/kg, ip; type: ADME, organism-based; parameters: dose 5 umol/kg, route intraperitoneal; settings: in vivo; outline: as §3
# Rattus norvegicus [9] = assay: AUC in rat at 5 umol/kg, ip; type: ADME, organism-based, Plasma; settings: in vivo; outline: as §3
# [10] = Volume of distribution at terminal phase in rat at 5 umol/kg, iv; type: ADME, organism-based; settings: in vivo, read-out: Vbeta; outline: as §3
# Rattus norvegicus [11] = assay: Half life in rat at 5 umol/kg, ip; type: ADME, organism-based; settings: in vivo; outline: as §3
# [12] = Bioavailability in rat at 5 umol/kg, ip; type: ADME, organism-based; settings: in vivo; outline: as §3
# [13] = Half life in rat at 5 umol/kg, iv; type: ADME, organism-based; settings: in vivo; outline: as §3
SMILES,IC50 (P2X purinoceptor 7 [1]),IC50 (P2X purinoceptor 7 [2]),also measured
O=C(NNc1ccccn1)C12CC3CC(CC(C3)C1)C2,427 nM,219 nM,–
CCCCCCC(=O)NNc1ccccc1C,195 nM,407 nM,–
O=C(NNc1cccc2ncccc12)C1(c2cccc(F)c2)CCCCC1,257 nM,141 nM,–
O=C(NNc1ccc(F)cc1)C12CC3CC(CC(C3)C1)C2,1070 nM,282 nM,–
O=C(CC12CC3CC(CC(C3)C1)C2)NNc1cccc2ncccc12,603 nM,57.5 nM,–
Cc1ccc(C)c(NNC(=O)C23CC4CC(CC(C4)C2)C3)c1,135 nM,57.5 nM,–
O=C(NNc1cccc2ncccc12)C1(c2ccccc2F)CCCCC1,324 nM,191 nM,–
O=C(NNc1ccc(Cl)cc1Cl)C12CC3CC(CC(C3)C1)C2,–,372 nM,pIC50 (P2X purinoceptor 7 [1]; 1321-n1): > 5
Cc1ccccc1NNC(=O)C1(c2ccccc2)CCCC1,151 nM,132 nM,–
CC1(C)C2CCC1(C(=O)NNc1cccc3ncccc13)C(=O)C2 (stereo not drawn),1510 nM,1380 nM,–
O=C(NNc1cccc2ncccc12)C1(c2ccc(F)cc2)CCCCC1,174 nM,70.8 nM,–
O=C(NNc1cccc2ncccc12)C12CC3CC(CC(O)(C3)C1)C2,2240 nM,275 nM,–
COc1ccc(NNC(=O)C23CC4CC(CC(C4)C2)C3)cc1,2450 nM,977 nM,–
Cc1ccccc1NNC(=O)C1(C)CCCCC1,148 nM,70.8 nM,–
Cc1ccccc1NNC(=O)C1CCCCC1,245 nM,174 nM,–
Cc1ccccc1NNC(=O)CCC(C)C,339 nM,148 nM,–
O=C(NNc1cccnc1)C12CC3CC(CC(C3)C1)C2,977 nM,832 nM,–
O=C(NNc1ccccc1)C12CC3CC(CC(C3)C1)C2,275 nM,110 nM,–
O=C(NNc1cccc(F)c1)C12CC3CC(CC(C3)C1)C2,468 nM,324 nM,–
CC1(C)C(C(=O)NNc2cccc3ncccc23)C1(C)C,155 nM,200 nM,–

# Now those with a lower IC50 (P2X purinoceptor 7 [2]), led by results:
IC50 (P2X purinoceptor 7 [1]),IC50 (P2X purinoceptor 7 [2]),SMILES,also measured
51.3 nM,52.5 nM,COc1ccc(C2(C(=O)NNc3cccc4ncccc34)CCCCC2)cc1,–
174 nM,51.3 nM,O=C(NNc1cccc2nc(Cl)ccc12)C12CC3CC(CC(C3)C1)C2,–
204 nM,39.8 nM,O=C(NNc1ccccc1F)C12CC3CC(CC(C3)C1)C2,–
151 nM,38.9 nM,Cc1ccccc1NNC(=O)CC1CCCCC1,–
51.3 nM,34.7 nM,O=C(NNc1cccc(Cl)c1Cl)C12CC3CC(CC(C3)C1)C2,–
49 nM,33.9 nM,Cc1ccccc1NNC(=O)C1CCCCCC1,–
151 nM,33.9 nM,O=C(NNc1cccc2cnccc12)C12CC3CC(CC(C3)C1)C2,–
52.5 nM,27.5 nM,O=C(NNc1cccc2ncccc12)C12CC3CC(CC1C3)C2,IC50 (P2X purinoceptor 7 [3]): 158 nM
123 nM,27.5 nM,CC1CCC(C)(C(=O)NNc2cccc3ncccc23)C1(C)C (stereo not drawn),–
145 nM,22.9 nM,CCC12CC3CC(C1)CC(C(=O)NNc1cccc4ncccc14)(C3)C2,–
31.6 nM,18.6 nM,CC1(C(=O)NNc2cccc3ncccc23)CC2C=CC1C2 (stereo not drawn),–
28.2 nM,11.7 nM,Cc1ccccc1NNC(=O)C12CC3CC(CC(C3)C1)C2,–
33.9 nM,11.5 nM,O=C(NNc1ccccc1Cl)C12CC3CC(CC(C3)C1)C2,–
44.7 nM,10.2 nM,O=C(NNc1cccc2ncccc12)C12CC3CC(CC(C3)C1)C2,Activity (Rattus norvegicus [4]): 68%; ED50 (Rattus norvegicus [5]): 92 µmol/kg; Tmax (Rattus norvegicus [6]): 30 min; AUC (Rattus norvegicus [7]): 940 ng·h/mL; Cmax (Rattus norvegicus [8]): 440 ng/mL; IC50 (P2X purinoceptor 7 [3]): 5.01 nM; AUC (Rattus norvegicus [9]): 390 ng·h/mL; Vd [10]: 0.9 L/kg; t1/2 (Rattus norvegicus [11]): 36 min; bioavailability [12]: 42%; half-life [13]: 24 min
35.5 nM,10.2 nM,O=C(NNc1cccc2ncccc12)C12CC3CC(CC(Cl)(C3)C1)C2,IC50 (P2X purinoceptor 7 [3]): < 1 nM
